Results: paper PMC5552238 (EBioMedicine, 2017)

Tested on: subcutaneous Hepa1-6 liver cancers
Experiment: Subcutaneous Hepa1-6 liver cancers, 747 combined with low-dose sorafenib
Format: in vivo, mouse
Conditions: sorafenib low dose 10 mg/kg
In short: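 Hepa1-6 cells (1.5 × 106) injected into right flank; mice randomized at ~0.5 cm tumors. Test compound given i.p. daily (0.5% HPMC/0.2% Tween), alone or with sorafenib 10 mg/kg intragastric. Volume = 1/2a × b². End-point paraffin sections stained for F4/80, Arg-1 and cleaved caspase-3 (primary overnight at 4 °C, HRP secondary 1 h at 37 °C, DAB). Sorted intratumoral CD8+ T cells analysed by qRT-PCR normalized to GAPDH/L32.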

Compound: CNC(=O)c1cc(Oc2ccc(NC(=O)Nc3ccc(Cl)c(C(F)(F)F)c3)cc2)ccn1 [sorafenib]
- therapeutic effect on subcutaneous tumors: no efficacy
